Assay results published in ChEMBL document CHEMBL4373737, “New thiazole-2(3H)-thiones containing 4-(3,4,5-trimethoxyphenyl) moiety as anticancer agents” (Eur J Med Chem, 2020).
Activity calls are given as the source filed them. No cut-off for these calls is given here.

Assays:
A549 [1] = experiment: Cytotoxicity against human A549 cells assessed as reduction in cell viability after 48 hrs by MTT assay; format: functional, cell-based; conditions: A549, 48 h
In short: (§1)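 MTT viability assay. Stocks in DMSO were diluted into culture medium to final 1, 5, 10, 50 and 100 µg/mL, with DMSO below 1%. A549, MCF-7, SKOV3 and normal mouse fibroblast L929 were used, with etoposide as reference. Values are means of three experiments. L929 was also tested up to 200 µg/mL alongside cisplatin 50 µg/mL.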

SK-OV-3 [2] = experiment: Cytotoxicity against human SKOV3 cells assessed as reduction in cell viability after 48 hrs by MTT assay; format: functional, cell-based; conditions: SK-OV-3, 48 h; in short: as §1
MCF7 [3] = experiment: Cytotoxicity against human MCF7 cells assessed as reduction in cell viability after 48 hrs by MTT assay; format: functional, cell-based; conditions: MCF7, 48 h; in short: as §1
SK-OV-3 [4] = experiment: Induction of apoptosis in human SKOV3 cells assessed as viable cells at 4 ug/ml after 48 hrs by AnnexinV-FITC/propidium iodide staining based FACScan flow cytometry analysis relative to control; format: functional; conditions: SK-OV-3, 48 h, read-out: Activity
In short: (§2)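 SKOV3 seeded at 1×10^6 cells/well for 24 h, then given fresh medium containing 2 or 4 µg/mL for 48 h. Cells harvested by trypsinization, PBS-washed, stained with Annexin-V-FITC 15 min at room temperature, then PI 10 min. Flow cytometry with 488 nm excitation; quadrants were necrotic, late apoptotic, viable and early apoptotic.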

Erythrocyte = experiment: Hemolytic activity in human erythrocytes at 1 to 5 ug/ml after 1 hr; format: ADME, cell-based
In short: (§3)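 Human erythrocytes; DMSO stock added 1:20 to diluted cells to give final 1, 5 and 10 µg/mL. DMSO served as negative control and Triton X-100 (2% v/v) as positive (100%) control. Percent hemolysis measured in three repeats, mean ± SD.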

SK-OV-3 [5] = experiment: Induction of apoptosis in human SKOV3 cells assessed as early apoptotic cells at 2 ug/ml after 48 hrs by AnnexinV-FITC/propidium iodide staining based FACScan flow cytometry analysis relative to control; format: functional; in short: as §2
MCF7 [6] = experiment: Cell cycle arrest in human MCF7 cells assessed as accumulation at S phase at 12 ug/ml after 48 hrs by RNase A/propidium iodide staining based FACScalibur flow cytometry (reference value: 38.2 %); format: functional
In short: (§4)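 MCF-7 seeded at 25×10^4 cells/well, treated 24 h later with 12 µg/mL for 48 h; untreated control. Cells washed in cold PBS, fixed in 70% ethanol ≥3 h, RNase A 1 h at room temperature, then propidium iodide. Phase distribution (sub-G1, G1, S, G2/M) read by flow cytometry.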

Ovis aries [7] = species: Ovis aries; experiment: (§5) Inhibition of sheep brain tubulin polymerization incubated for 15 mins in presence of GTP by turbidimetric method
In short: (§6)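 Tubulin purified from sheep brain by three polymerization/depolymerization cycles. It was preincubated 15 min on ice with 0.5, 2, 10 or 20 µg/mL, then polymerization started with 1 mM GTP at 37 °C and followed by turbidity at 350 nm. IC50 was taken from area under the curve, with untreated control set as 100% polymerization. Colchicine served as reference.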

[8] = as §5; parameters: species or system Ovis aries; in short: as §6
SK-OV-3 [9] = experiment: Induction of apoptosis in human SKOV3 cells assessed as necrotic cells at 2 ug/ml after 48 hrs by AnnexinV-FITC/propidium iodide staining based FACScan flow cytometry analysis relative to control; format: functional; in short: as §2
SK-OV-3 [10] = experiment: Induction of apoptosis in human SKOV3 cells assessed as viable cells at 2 ug/ml after 48 hrs by AnnexinV-FITC/propidium iodide staining based FACScan flow cytometry analysis relative to control; format: functional; conditions: SK-OV-3, 48 h, read-out: Activity; in short: as §2
MCF7 [11] = experiment: Cell cycle arrest in human MCF7 cells assessed as accumulation at G2/M phase at 12 ug/ml after 48 hrs by RNase A/propidium iodide staining based FACScalibur flow cytometry (reference value: 16.69 %); format: functional; in short: as §4
SK-OV-3 [12] = experiment: Induction of apoptosis in human SKOV3 cells assessed as necrotic cells at 4 ug/ml after 48 hrs by AnnexinV-FITC/propidium iodide staining based FACScan flow cytometry analysis relative to control; format: functional; in short: as §2
SK-OV-3 [13] = experiment: Induction of apoptosis in human SKOV3 cells assessed as late apoptotic cells at 2 ug/ml after 48 hrs by AnnexinV-FITC/propidium iodide staining based FACScan flow cytometry analysis relative to control; format: functional; in short: as §2
SK-OV-3 [14] = experiment: Induction of apoptosis in human SKOV3 cells assessed as late apoptotic cells at 4 ug/ml after 48 hrs by AnnexinV-FITC/propidium iodide staining based FACScan flow cytometry analysis relative to control; format: functional; in short: as §2
L929 [15] = experiment: Genotoxicity in mouse L929 cells assessed as induction of DNA damage at 10 ug/ml incubated for 1 hr by alkaline comet assay; format: toxicity, cell-based; conditions: l929, 1 h
In short: (§7)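 Alkaline comet assay in L929 seeded at 250000 cells/well and exposed for 1 h to 10 µg/mL; etoposide 0.5 µg/mL served as positive control and untreated cells as negative. Cells were embedded in low-melt agarose and lysed 1 h at 4 °C (2.5 M NaCl, 100 mM EDTA, 10 mM Tris, pH 10, 10% DMSO, 1% Triton X-100). DNA unwound 40 min at pH>13, electrophoresed 25 V/300 mA 20 min, neutralized, stained with ethidium bromide. Tail length, % tail DNA and tail moment scored; mean ± SEM.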

[16] = Hemolytic activity in human erythrocytes at 10 ug/ml after 1 hr relative to control; format: ADME, cell-based, Erythrocyte; conditions: read-out: Activity; in short: as §3
MCF7 [17] = experiment: Cell cycle arrest in human MCF7 cells assessed as accumulation at G1 phase at 12 ug/ml after 48 hrs by RNase A/propidium iodide staining based FACScalibur flow cytometry (reference value: 44.45 %); format: functional; in short: as §4
MCF7 [18] = experiment: Cell cycle arrest in human MCF7 cells assessed as accumulation at sub-G1 phase at 12 ug/ml after 48 hrs by RNase A/propidium iodide staining based FACScalibur flow cytometry (reference value: 0.66 %); format: functional; in short: as §4
SK-OV-3 [19] = experiment: Induction of apoptosis in human SKOV3 cells assessed as early apoptotic cells at 4 ug/ml after 48 hrs by AnnexinV-FITC/propidium iodide staining based FACScan flow cytometry analysis relative to control; format: functional; in short: as §2
L929 [20] = experiment: Cytotoxicity against mouse L929 cells assessed as […] cell viability after 48 hrs by MTT assay; format: cell-based; conditions: L929, 48 h; in short: as §1
Ovis aries [21] = species: Ovis aries; experiment: Inhibition of colchicine binding to sheep brain tubulin assessed as decrease in fluorescence of colchicine-tubulin complex at 1 to 5 uM by fluorescence based assay
In short: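 Purified tubulin (0.25 µM) incubated 1 h at 37 °C with colchicine 0.1, 0.25, 0.5 or 1 µM, then test compound at final 1 or 5 µM. Fluorescence read at ex 360/em 430 nm, corrected for compound background, expressed as F/F0; n=3.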

HCT-116 = experiment: Cytotoxicity against human HCT116 cells assessed as reduction in cell growth; format: functional, cell-based
B16 = experiment: Cytotoxicity against mouse B16 cells assessed as reduction in cell growth; format: functional, cell-based
PC-3 = experiment: Cytotoxicity against human PC3 cells assessed as reduction in cell growth; format: functional, cell-based
A549 [22] = experiment: Cytotoxicity against human A549 cells assessed as reduction in cell growth; format: functional, cell-based
MCF7 [23] = experiment: Cytotoxicity against human MCF7 cells assessed as reduction in cell growth; format: functional, cell-based
L929 [24] = experiment: Genotoxicity in mouse L929 cells assessed as induction of DNA damage at 0.5 ug/ml incubated for 1 hr by alkaline comet assay; format: toxicity, cell-based; conditions: l929, 1 h; in short: as §7

COc1cc(C2(O)CSC(=S)N2Cc2ccc(Cl)cc2)cc(OC)c1OC (stereo not given)
IC50 (A549 [1]): 11.6 µM | IC50 (SK-OV-3 [2]): 18.1 µM | IC50 (MCF7 [3]): 18.8 µM

COc1cc(-n2c(-c3ccc(Cl)cc3)csc2=S)cc(OC)c1OC
IC50 (MCF7 [3]): > 100 µg/mL

COc1cc(C2(O)CSC(=S)N2Cc2ccc(F)cc2)cc(OC)c1OC (stereo not given)
IC50 (A549 [1]): 21.4 µM | IC50 (SK-OV-3 [2]): 12.4 µM | IC50 (MCF7 [3]): 12 µM

COc1cc(-c2csc(=S)n2Cc2ccccc2)cc(OC)c1OC
IC50 (A549 [1]): 12.1 µM | IC50 (SK-OV-3 [2]): 17.5 µM | IC50 (MCF7 [3]): 13.9 µM

COc1cc(-c2csc(=S)n2Cc2ccc(Cl)cc2)cc(OC)c1OC
viability at 4 µg/mL (SK-OV-3 [4]): 64.1% | IC50 (A549 [1]): 6.7 µM | Activity (Erythrocyte): Non-Toxic | Activity (SK-OV-3 [5]): 6.2% | Activity (MCF7 [6]): 22.43% | IC50 (SK-OV-3 [2]): 18.1 µM | inhibition (Ovis aries [7]): Dose-dependent effect | IC50 [8]: 9.97 µg/mL | IC50 (MCF7 [3]): 5.9 µM | Activity (SK-OV-3 [9]): 16.12% | viability at 2 µg/mL (SK-OV-3 [10]): 64.1% | Activity (MCF7 [11]): 5.72% | Activity (SK-OV-3 [12]): 19.9% | Activity (SK-OV-3 [13]): 13.55% | Activity (SK-OV-3 [14]): 15.49% | Activity (L929 [15]): Toxic | hemolysis at 1 h, 10 ug/ml [16]: < 25% | Activity (MCF7 [17]): 54.57% | Activity (MCF7 [18]): 17.28% | Activity (SK-OV-3 [19]): 6.2% | IC50 (L929 [20]): > 200 µg/mL

COc1cc(-c2csc(=S)n2Cc2ccc(O)cc2)cc(OC)c1OC
IC50 (A549 [1]): 15.6 µM | IC50 (SK-OV-3 [2]): 18.7 µM | IC50 (MCF7 [3]): 22 µM

COc1cc(-c2csc(=S)n2-c2ccc(Cl)cc2)cc(OC)c1OC
IC50 (A549 [1]): 15.4 µM | IC50 (SK-OV-3 [2]): 17.7 µM | IC50 (MCF7 [3]): 16.9 µM

COc1cc(C2(O)CSC(=S)N2Cc2ccccc2)cc(OC)c1OC (stereo not given)
IC50 (A549 [1]): 12.8 µM | IC50 (SK-OV-3 [2]): 13.8 µM | IC50 (MCF7 [3]): 13.4 µM

COc1cc(-c2csc(=S)n2Cc2ccc(F)cc2)cc(OC)c1OC
IC50 (A549 [1]): 15.8 µM | IC50 (SK-OV-3 [2]): 18.6 µM | IC50 (MCF7 [3]): 10 µM

COc1cc(-c2csc(=S)n2C)cc(OC)c1OC
IC50 (A549 [1]): 17.5 µM | IC50 (SK-OV-3 [2]): 23.4 µM | IC50 (MCF7 [3]): 27.7 µM

COc1cc(-c2csc(=S)n2Cc2ccccc2Cl)cc(OC)c1OC
viability at 4 µg/mL (SK-OV-3 [4]): 58.9% | IC50 (A549 [1]): 13.8 µM | inhibition (Ovis aries [21]): Active | Activity (SK-OV-3 [5]): 3.06% | Activity (MCF7 [6]): 7.17% | IC50 (SK-OV-3 [2]): 13.5 µM | inhibition (Ovis aries [7]): Dose-dependent effect | IC50 [8]: 5.14 µg/mL | IC50 (MCF7 [3]): 2.8 µM | Activity (SK-OV-3 [9]): 12.57% | viability at 2 µg/mL (SK-OV-3 [10]): 68.9% | Activity (MCF7 [11]): 0.07% | Activity (SK-OV-3 [12]): 13.72% | Activity (SK-OV-3 [13]): 15.49% | Activity (SK-OV-3 [14]): 19.81% | Activity (L929 [15]): Non-Toxic | hemolysis at 1 h, 10 ug/ml [16]: < 25% | Activity (MCF7 [17]): 78.02% | Activity (MCF7 [18]): 14.74% | Activity (SK-OV-3 [19]): 7.6% | IC50 (L929 [20]): > 200 µg/mL

COc1ccc(-c2coc(=O)n2-c2cc(OC)c(OC)c(OC)c2)cc1N
IC50 (HCT-116): 0.0011 to 0.0043 µM | IC50 (B16): 0.0011 to 0.0043 µM | IC50 (PC-3): 0.0011 to 0.0043 µM | IC50 (A549 [22]): 0.0011 to 0.0043 µM | IC50 (MCF7 [23]): 0.0011 to 0.0043 µM

COc1cc([C@@H]2c3cc4c(cc3[C@@H](O[C@@H]3O[C@@H]5CO[C@@H](C)O[C@H]5[C@H](O)[C@H]3O)[C@H]3COC(=O)[C@H]23)OCO4)cc(OC)c1O [ETOPOSIDE]
IC50 (A549 [1]): 6 µM | IC50 (SK-OV-3 [2]): 9.2 µM | IC50 (MCF7 [3]): 5.7 µM | Activity (L929 [24]): Toxic

COc1cc(C2(O)CSC(=S)N2Cc2ccccc2Cl)cc(OC)c1OC (stereo not given)
IC50 (A549 [1]): 14.6 µM | IC50 (SK-OV-3 [2]): 12.1 µM | IC50 (MCF7 [3]): 12.3 µM

COc1cc(C2(O)CSC(=S)N2C)cc(OC)c1OC (stereo not given)
IC50 (A549 [1]): 10.2 µM | IC50 (SK-OV-3 [2]): 13.4 µM | IC50 (MCF7 [3]): 26.1 µM

COc1cc(-c2csc(=S)n2-c2ccc(Cl)c(Cl)c2)cc(OC)c1OC
IC50 (A549 [1]): 12.1 µM | IC50 (SK-OV-3 [2]): 17.9 µM | IC50 (MCF7 [3]): 9.6 µM
